# Measurements as given in ChEMBL document CHEMBL1138611, “Oxadiazolylindazole sodium channel modulators are neuroprotective toward hippocampal neurones” (J Med Chem, 2009).
# pIC50: −log10 of the molar value. The source made the active and inactive calls. The calls are words filed in the database; no cut-off is given here.
# What was measured:
# [1] = target: T1, Sodium channel protein type 8 subunit alpha (Homo sapiens, UniProt Q9UQD0); assay: Inhibition of human Nav1.6 expressed in HEK293 cells assessed as change in membrane potential using MP-red voltage sensitive dye at 10 uM; type: cell-based
# Method in brief: (§1)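 Human Nav isoforms stably expressed in HEK293 cells with β1 subunit (Nav1.8 without β subunit), with tetrodotoxin sensitivity checked. Membrane potential change read with MP-red voltage-sensitive dye kit. Single-concentration screen at 10 µM gives percent inhibition as mean of duplicates, or an IC50 in µM where determined. Compounds come from 1 or 10 mM DMSO stocks diluted in assay buffer.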
# [2] = target: Sodium channel protein type 3 subunit alpha (Homo sapiens) (UniProt Q9NY46); assay: Inhibition of human Nav1.3 expressed in HEK293 cells assessed as change in membrane potential using MP-red voltage sensitive dye at 10 uM; type: cell-based; method in brief: as §1
# [3] = target: Sodium channel protein type 2 subunit alpha (Homo sapiens) (UniProt Q99250); details: HEK293, 100 uM
# [4] = target: Sodium channel protein type 1 subunit alpha (Homo sapiens) (UniProt P35498); assay: Inhibition of human Nav1.1 expressed in HEK293 cells assessed as change in membrane potential using MP-red voltage sensitive dye at 10 uM; type: cell-based; method in brief: as §1
# [5] = target: Sodium channel protein type 2 subunit alpha (Homo sapiens) (UniProt Q99250); details: HEK293, 100 uM; remark: listed apart in the source
# [6] = target: Sodium channel protein type 2 subunit alpha (Homo sapiens) (UniProt Q99250); details: HEK293, 30 uM
# [7] = target: Sodium channel protein type 4 subunit alpha (Homo sapiens) (UniProt P35499); assay: Inhibition of human Nav1.4 expressed in HEK293 cells assessed as change in membrane potential using MP-red voltage sensitive dye at 10 uM; type: cell-based; method in brief: as §1
# Hippocampus [8] = assay: Neuroprotective activity in Wistar rat hippocampal slices assessed as ATP concentration at 30 uM relative to tetrodotoxin; type: functional
# [9] = target: Sodium channel protein type 9 subunit alpha (Homo sapiens) (UniProt Q15858); assay: Inhibition of human Nav1.7 expressed in HEK293 cells assessed as change in membrane potential using MP-red voltage sensitive dye at 10 uM; type: cell-based; method in brief: as §1
# [10] = target: Sodium channel protein type 10 subunit alpha (Homo sapiens) (UniProt Q9Y5Y9); assay: Inhibition of human Nav1.8 expressed in HEK293 cells assessed as change in membrane potential using MP-red voltage sensitive dye at 10 uM; type: cell-based; method in brief: as §1
# [11] = target: Nav1.5 (sodium channel protein type 5 subunit alpha) (Homo sapiens, UniProt Q14524); assay: Inhibition of human Nav1.5 expressed in HEK293 cells assessed as change in membrane potential using MP-red voltage sensitive dye at 10 uM; type: cell-based; details: HEK293 cells expressing human Nav1.5; method in brief: as §1
# [12] = target: Sodium channel protein type 2 subunit alpha (Homo sapiens) (UniProt Q99250); details: HEK293, 30 uM; remark: listed apart in the source
# [13] = Inhibition of voltage-gated sodium channel in Wistar rat forebrain synaptosomes assessed as inhibition of [14C]guanidium ion flux; type: subcellular, Brain
# [14] = Displacement of [3H]BW202W92 from voltage-gated sodium channel in Wistar rat forebrain synaptosomes by liquid scintillation counting; type: subcellular, Brain
# [15] = target: T1, Sodium channel protein type 8 subunit alpha; assay: Inhibition of human Nav1.6 expressed in HEK293 cells assessed as change in membrane potential at 50 uM by patch clamp technique; type: cell-based
# Method in brief: (§2)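 Automated parallel whole-cell patch clamp at room temperature on human Nav1.2 or Nav1.6 in HEK293 cells. Each exposure lasts 5 min, at 10 and 50 µM (lamotrigine on Nav1.2 at 30 and 100 µM), with two to four cells per concentration. Peak current inhibition is given as percent, mean of duplicate experiments (n = 2) unless noted otherwise.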
# Hippocampus [16] = assay: Neuroprotective activity in Wistar rat hippocampal slices assessed as ATP concentration at 3 uM relative to tetrodotoxin; type: functional
# [17] = target: T1, Sodium channel protein type 8 subunit alpha; assay: Use-dependent inhibition of human Nav1.6 expressed in HEK293 cells at 10 uM using double-pulse protocol by patch clamp technique; type: cell-based
# Method in brief: (§3)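 Human Nav1.2 or Nav1.6 in HEK293 cells, automated patch clamp at room temperature with 5 min exposure. Holding potential -80 mV, prepulse -120 mV, then P1 to 0 mV for 200 ms, 200 ms at -80 mV, and P2 to 0 mV for 20 ms, repeated at 0.1 Hz. Use-dependent inhibition I = (1 − P2T/P1T) × P1C/P2C × 100; mean of duplicates.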
# [18] = target: T1, Sodium channel protein type 8 subunit alpha; assay: Use-dependent inhibition of human Nav1.6 expressed in HEK293 cells at 50 uM using double-pulse protocol by patch clamp technique; type: cell-based; method in brief: as §3
# [19] = target: Sodium channel protein type 2 subunit alpha (Homo sapiens) (UniProt Q99250); assay: Use-dependent inhibition of human Nav1.2 expressed in HEK293 cells at 10 uM using double-pulse protocol by patch clamp technique; type: cell-based; method in brief: as §3
# [20] = target: Sodium channel protein type 2 subunit alpha (Homo sapiens) (UniProt Q99250); assay: Inhibition of human Nav1.2 expressed in HEK293 cells assessed as change in membrane potential at 50 uM by patch clamp technique; type: cell-based; method in brief: as §2
# [21] = target: T1, Sodium channel protein type 8 subunit alpha; assay: Inhibition of human Nav1.6 expressed in HEK293 cells assessed as change in membrane potential at 10 uM by patch clamp technique; type: cell-based; method in brief: as §2
# [22] = target: Sodium channel protein type 2 subunit alpha (Homo sapiens) (UniProt Q99250); assay: Use-dependent inhibition of human Nav1.2 expressed in HEK293 cells at 50 uM using double-pulse protocol by patch clamp technique; type: cell-based; method in brief: as §3
# [23] = target: Sodium channel protein type 2 subunit alpha (Homo sapiens) (UniProt Q99250); assay: Inhibition of human Nav1.2 expressed in HEK293 cells assessed as change in membrane potential at 10 uM by patch clamp technique; type: cell-based; method in brief: as §2
# Rattus norvegicus [24] = species: Rattus norvegicus; assay: Voltage-dependent inhibition of voltage-gated sodium channel in Sprague-Dawley rat hippocampal neurons at 30 uM at an initial membrane potential of -90 mV by voltage clamp technique; type: tissue-based; set-up: scale not given: the % may be the effect or the level left; details: Hippocampus
# [25] = target: T1, Sodium channel protein type 8 subunit alpha; assay: Inhibition of human Nav1.6 expressed in HEK293 cells assessed as change in membrane potential using MP-red voltage sensitive dye; type: cell-based; method in brief: as §1
# Cytochrome P450 1A2 = target: T2, Cytochrome P450 1A2 (Homo sapiens, UniProt P05177); assay: Inhibition of human recombinant CYP1A2; type: ADME
# T2 sequence (P05177 whole entry): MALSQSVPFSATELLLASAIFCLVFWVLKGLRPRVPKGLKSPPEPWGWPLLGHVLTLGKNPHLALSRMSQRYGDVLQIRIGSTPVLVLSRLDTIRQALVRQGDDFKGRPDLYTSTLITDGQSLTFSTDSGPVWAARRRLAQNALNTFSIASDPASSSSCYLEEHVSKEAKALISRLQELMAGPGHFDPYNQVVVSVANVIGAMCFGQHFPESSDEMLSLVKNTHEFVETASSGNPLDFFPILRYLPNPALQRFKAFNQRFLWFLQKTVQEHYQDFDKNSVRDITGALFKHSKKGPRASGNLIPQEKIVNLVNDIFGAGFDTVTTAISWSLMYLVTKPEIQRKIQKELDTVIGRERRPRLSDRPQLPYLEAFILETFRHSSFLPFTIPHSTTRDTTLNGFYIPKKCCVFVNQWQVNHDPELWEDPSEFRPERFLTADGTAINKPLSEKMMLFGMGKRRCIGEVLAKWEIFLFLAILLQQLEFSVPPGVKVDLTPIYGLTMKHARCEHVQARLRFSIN
# Rattus norvegicus [26] = species: Rattus norvegicus; assay: Use-dependent inhibition of voltage-gated sodium channel in Sprague-Dawley rat hippocampal neurons at 30 uM using 20 Hz train of 20 voltage steps from -90 mV with duration of 20 ms by voltage clamp technique; type: tissue-based; details: Hippocampus
# Method in brief: (§4)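 Whole-cell voltage clamp of dissociated P14-16 Sprague-Dawley rat hippocampal neurons, with compound at 30 µM. A 20 Hz train of 20 voltage steps from -90 mV, each step 3.5 ms or 20 ms, and cumulative depression of peak sodium current during the train compared with control.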
# Cytochrome P450 2D6 = Cytochrome P450 2D6 (Homo sapiens, UniProt P10635); assay: Inhibition of human recombinant CYP2D6; type: ADME
# Rattus norvegicus [27] = species: Rattus norvegicus; assay: Use-dependent inhibition of voltage-gated sodium channel in Sprague-Dawley rat hippocampal neurons at 30 uM using 20 Hz train of 20 voltage steps from -90 mV with duration of 3.5 ms by voltage clamp technique; type: tissue-based; details: Hippocampus; method in brief: as §4
# Rattus norvegicus [28] = species: Rattus norvegicus; assay: Inhibition of […] state of voltage-gated sodium channel in Sprague-Dawley rat hippocampal neurons at 30 uM using 300 ms conditioning voltage step to 0 mV followed by 15 ms period at -90 mV by paired pulse protocol; type: tissue-based; details: Hippocampus
# Method in brief: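 Paired-pulse protocol on dissociated P14-16 Sprague-Dawley rat hippocampal neurons, compound at 30 µM. A 300 ms conditioning step to 0 mV (P1), 15 ms at -90 mV, then a 10 ms test step to 0 mV (P2). Tonic inhibition at P1 compared with inhibition at P2 after slow inactivation develops.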
# Hippocampus [29] = assay: Neuroprotective activity in Wistar rat hippocampal slices assessed as ATP concentration at 50 uM relative to tetrodotoxin; type: functional
# [30] = target: T1, Sodium channel protein type 8 subunit alpha; assay: Inhibition of Nav1.6 using 20 Hz train of 20 voltage steps from -90 mV with duration of 3.5 ms at 30 uM by paired pulse protocol
# Rattus norvegicus [31] = species: Rattus norvegicus; assay: Voltage-dependent inhibition of voltage-gated sodium channel in Sprague-Dawley rat hippocampal neurons at 30 uM at an initial membrane potential of -70 mV by voltage clamp technique; type: tissue-based; set-up: scale not given: the % may be the effect or the level left; details: Hippocampus
# Sodium channel protein type 3 subunit alpha (Homo sapiens), sequence (Q9NY46 whole entry, looked up): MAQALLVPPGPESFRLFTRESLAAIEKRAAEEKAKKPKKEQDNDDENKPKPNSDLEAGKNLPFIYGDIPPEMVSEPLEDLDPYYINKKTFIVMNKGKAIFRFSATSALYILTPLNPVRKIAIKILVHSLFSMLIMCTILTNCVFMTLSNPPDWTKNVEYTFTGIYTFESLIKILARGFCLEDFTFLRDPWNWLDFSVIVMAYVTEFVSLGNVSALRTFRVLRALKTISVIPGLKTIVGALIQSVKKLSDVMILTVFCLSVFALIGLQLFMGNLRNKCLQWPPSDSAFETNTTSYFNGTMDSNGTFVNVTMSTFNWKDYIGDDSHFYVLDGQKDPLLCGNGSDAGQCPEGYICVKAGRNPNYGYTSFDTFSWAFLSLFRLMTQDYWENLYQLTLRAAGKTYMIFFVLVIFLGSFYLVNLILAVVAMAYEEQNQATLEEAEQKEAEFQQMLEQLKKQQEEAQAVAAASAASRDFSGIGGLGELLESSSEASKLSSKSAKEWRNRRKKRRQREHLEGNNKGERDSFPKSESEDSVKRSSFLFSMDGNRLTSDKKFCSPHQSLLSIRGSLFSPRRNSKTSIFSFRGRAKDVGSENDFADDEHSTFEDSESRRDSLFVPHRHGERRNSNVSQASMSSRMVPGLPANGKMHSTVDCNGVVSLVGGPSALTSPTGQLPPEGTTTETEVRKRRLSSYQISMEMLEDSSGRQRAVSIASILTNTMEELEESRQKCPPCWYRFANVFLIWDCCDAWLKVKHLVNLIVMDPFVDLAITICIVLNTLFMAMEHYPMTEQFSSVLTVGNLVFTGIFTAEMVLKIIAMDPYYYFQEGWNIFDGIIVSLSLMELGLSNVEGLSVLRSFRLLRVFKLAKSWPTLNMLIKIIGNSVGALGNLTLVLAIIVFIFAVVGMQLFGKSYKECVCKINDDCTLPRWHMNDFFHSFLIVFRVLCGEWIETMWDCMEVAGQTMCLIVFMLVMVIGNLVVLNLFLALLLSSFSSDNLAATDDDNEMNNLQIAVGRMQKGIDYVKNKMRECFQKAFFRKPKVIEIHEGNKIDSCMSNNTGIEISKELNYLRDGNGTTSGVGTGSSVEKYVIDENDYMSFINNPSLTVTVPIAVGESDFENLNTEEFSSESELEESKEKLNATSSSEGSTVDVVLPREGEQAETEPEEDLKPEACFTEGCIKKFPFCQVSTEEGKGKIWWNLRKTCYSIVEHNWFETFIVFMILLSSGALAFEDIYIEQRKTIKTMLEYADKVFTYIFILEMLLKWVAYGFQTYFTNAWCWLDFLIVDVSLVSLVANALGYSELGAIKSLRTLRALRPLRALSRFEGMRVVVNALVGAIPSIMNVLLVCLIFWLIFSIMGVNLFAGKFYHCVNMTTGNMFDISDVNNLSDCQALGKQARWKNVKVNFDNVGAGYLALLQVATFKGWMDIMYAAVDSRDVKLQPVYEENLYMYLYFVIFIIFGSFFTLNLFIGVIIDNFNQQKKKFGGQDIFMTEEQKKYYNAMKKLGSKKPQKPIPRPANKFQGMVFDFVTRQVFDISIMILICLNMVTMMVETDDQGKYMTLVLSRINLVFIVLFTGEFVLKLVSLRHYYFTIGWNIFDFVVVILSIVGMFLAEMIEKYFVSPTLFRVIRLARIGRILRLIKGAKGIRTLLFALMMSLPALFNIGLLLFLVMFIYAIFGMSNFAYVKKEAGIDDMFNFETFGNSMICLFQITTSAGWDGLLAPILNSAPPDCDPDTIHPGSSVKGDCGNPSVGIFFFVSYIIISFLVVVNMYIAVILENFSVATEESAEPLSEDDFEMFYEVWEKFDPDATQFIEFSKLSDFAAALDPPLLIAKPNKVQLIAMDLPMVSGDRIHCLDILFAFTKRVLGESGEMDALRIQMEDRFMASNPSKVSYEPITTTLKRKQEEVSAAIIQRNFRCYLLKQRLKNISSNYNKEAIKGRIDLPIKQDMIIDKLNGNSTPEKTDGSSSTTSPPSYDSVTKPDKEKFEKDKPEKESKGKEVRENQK
# Cytochrome P450 2D6, sequence (P10635 whole entry): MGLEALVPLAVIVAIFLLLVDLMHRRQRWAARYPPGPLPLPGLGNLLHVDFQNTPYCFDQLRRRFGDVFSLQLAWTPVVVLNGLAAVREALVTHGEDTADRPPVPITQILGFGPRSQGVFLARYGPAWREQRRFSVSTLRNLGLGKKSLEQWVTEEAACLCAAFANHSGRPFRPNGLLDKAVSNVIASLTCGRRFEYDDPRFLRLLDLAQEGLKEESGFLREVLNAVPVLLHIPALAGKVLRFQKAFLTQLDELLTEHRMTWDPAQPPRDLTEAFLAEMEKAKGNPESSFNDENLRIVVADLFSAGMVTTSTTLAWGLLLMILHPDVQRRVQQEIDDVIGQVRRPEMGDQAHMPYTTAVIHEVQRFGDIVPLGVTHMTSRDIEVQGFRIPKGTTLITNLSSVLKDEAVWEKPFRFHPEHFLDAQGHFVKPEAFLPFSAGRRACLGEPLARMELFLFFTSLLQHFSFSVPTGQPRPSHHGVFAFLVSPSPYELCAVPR
# Sodium channel protein type 10 subunit alpha (Homo sapiens), sequence (Q9Y5Y9 whole entry, looked up): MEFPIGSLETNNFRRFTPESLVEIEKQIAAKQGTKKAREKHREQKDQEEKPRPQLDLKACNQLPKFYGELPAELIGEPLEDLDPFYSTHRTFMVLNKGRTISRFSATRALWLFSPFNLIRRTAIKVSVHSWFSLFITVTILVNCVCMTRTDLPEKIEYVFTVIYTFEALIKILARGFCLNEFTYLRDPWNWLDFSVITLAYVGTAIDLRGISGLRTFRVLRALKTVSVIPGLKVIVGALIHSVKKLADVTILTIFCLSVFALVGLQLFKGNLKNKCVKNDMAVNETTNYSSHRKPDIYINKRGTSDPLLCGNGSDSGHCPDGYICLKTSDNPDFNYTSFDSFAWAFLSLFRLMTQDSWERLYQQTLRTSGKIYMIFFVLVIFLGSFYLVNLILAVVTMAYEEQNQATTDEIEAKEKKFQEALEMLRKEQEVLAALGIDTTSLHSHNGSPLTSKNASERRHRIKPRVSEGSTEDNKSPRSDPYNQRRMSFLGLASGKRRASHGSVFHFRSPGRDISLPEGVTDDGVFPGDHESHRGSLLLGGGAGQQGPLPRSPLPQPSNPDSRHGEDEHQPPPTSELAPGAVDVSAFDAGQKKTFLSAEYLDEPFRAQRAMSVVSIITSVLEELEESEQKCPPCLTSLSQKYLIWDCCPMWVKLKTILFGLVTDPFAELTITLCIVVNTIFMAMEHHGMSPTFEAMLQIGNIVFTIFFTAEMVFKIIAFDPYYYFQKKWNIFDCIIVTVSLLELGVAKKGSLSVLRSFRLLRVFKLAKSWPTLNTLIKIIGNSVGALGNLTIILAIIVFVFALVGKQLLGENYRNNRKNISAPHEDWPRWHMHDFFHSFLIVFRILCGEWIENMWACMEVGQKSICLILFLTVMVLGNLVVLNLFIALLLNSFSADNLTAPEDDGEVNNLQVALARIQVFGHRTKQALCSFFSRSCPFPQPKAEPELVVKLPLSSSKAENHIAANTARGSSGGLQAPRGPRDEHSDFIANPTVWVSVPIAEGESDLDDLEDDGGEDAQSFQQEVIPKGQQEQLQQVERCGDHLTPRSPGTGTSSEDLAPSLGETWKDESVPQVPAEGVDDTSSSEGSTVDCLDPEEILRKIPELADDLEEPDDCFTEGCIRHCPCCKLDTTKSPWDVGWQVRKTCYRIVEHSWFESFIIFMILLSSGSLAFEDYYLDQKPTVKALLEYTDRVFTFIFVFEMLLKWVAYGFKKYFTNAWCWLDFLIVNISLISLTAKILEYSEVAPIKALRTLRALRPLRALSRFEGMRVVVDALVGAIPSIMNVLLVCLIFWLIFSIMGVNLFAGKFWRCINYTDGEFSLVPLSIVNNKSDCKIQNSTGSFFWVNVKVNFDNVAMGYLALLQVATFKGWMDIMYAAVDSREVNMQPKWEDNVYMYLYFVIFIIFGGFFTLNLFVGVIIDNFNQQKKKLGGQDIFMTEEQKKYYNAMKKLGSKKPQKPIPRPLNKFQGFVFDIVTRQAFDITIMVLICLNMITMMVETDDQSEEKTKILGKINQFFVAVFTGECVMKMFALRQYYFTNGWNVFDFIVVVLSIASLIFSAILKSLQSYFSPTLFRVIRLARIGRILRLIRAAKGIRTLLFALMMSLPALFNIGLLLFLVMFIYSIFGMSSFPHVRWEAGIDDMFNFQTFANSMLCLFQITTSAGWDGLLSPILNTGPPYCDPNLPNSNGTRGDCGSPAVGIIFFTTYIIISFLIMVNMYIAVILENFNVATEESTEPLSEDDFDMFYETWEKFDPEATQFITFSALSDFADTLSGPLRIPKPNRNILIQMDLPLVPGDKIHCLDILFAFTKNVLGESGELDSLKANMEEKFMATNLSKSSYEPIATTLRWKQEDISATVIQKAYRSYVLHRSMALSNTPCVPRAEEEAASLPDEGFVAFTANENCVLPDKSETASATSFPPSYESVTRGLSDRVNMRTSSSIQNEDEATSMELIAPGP
Compound,inhibition [1] [%],inhibition [2] [%],inhibition [4] [%],inhibition [7] [%],inhibition [9] [%],inhibition [10] [%],inhibition at 10 µM [11] [%],pIC50 [13],pIC50 [14],inhibition [15] [%],inhibition [17] [%],inhibition [18] [%],inhibition [19] [%],inhibition [20] [%],inhibition [21] [%],inhibition [22] [%],inhibition [23] [%],pIC50 (Cytochrome P450 1A2),pIC50 (Cytochrome P450 2D6),Activity (Hippocampus [29]) [%],further results
Nc1nnc(-c2cccc(Cl)c2Cl)c(N)n1 [LAMOTRIGINE],23,22,44,21,45,46,40,3.66,5.59,,,,,,,,,,,,inhibition [3]: 17%; inhibition [5]: 18.1%; inhibition [6]: 7.9%; Activity (Hippocampus [8]): 33%; inhibition [12]: 4.1%
Nc1nc(N)c(-c2cc(Cl)cc(Cl)c2Cl)c(CF)n1,37,100,56,98,44,86,39,5.59,7.40,62.7,81.4,97.3,43.4,75.2,2.3,88.5,0.7,,,,Activity (Hippocampus [16]): 93%
NCc1noc(-c2c3ccccc3nn2Cc2ccccc2)n1,,78,51,98,92,84,81,4.35,5.17,31.5,29,65.8,35.8,33.8,10.2,70.8,13,6.50,< 5.00,63,Activity (Rattus norvegicus [24]): 10%; pIC50 [25]: 5.99; Activity (Rattus norvegicus [26]): Active; Activity (Rattus norvegicus [27]): Active; Activity (Rattus norvegicus [28]): Active; Activity [30]: Active; Activity (Rattus norvegicus [31]): 60%
NCc1noc(-c2c3ccccc3nn2Cc2cccc(Cl)c2)n1,,,,,,,,4.62,3.96,,,,,,,,,,,17,
CN1CCN(c2ncc(-c3cc(Cl)cc(Cl)c3Cl)c(N)n2)CC1 [SIPATRIGINE],70,61,55,97,67,76,97,,,43.4,37,63.2,40.1,75.2,10.4,84.6,21.6,,,,Activity (Hippocampus [8]): 57%
NCc1noc(-c2nn(Cc3ccccc3)c3ccccc23)n1,,79,48,97,59,90,48,4.76,5.48,40.9,1.1,18.7,1.9,10.8,9.5,14.7,6.6,8.05,7.05,99,pIC50 [25]: 6.18; Activity (Rattus norvegicus [28]): Active
NCc1noc(-c2c3ccccc3nn2CCc2ccccc2)n1,,,,,,,,4.72,,,,,,,,,,6.44,5.37,54,
NCc1noc(-c2nn(CCc3ccccc3)c3ccccc23)n1,,,,,,,,4.46,,,,,,,,,,7.47,5.88,49,
